Measurements taken from ChEMBL document CHEMBL1157912, “Impact of nature and length of linker incorporated in agonists on toll-like receptor 9-mediated immune responses” (J Med Chem, 2010).

Assays:
[1] = molecular target: T1, Toll-like receptor 9 (Homo sapiens) (UniProt Q9NR96); experiment: Induction of TLR9-mediated immune stimulation in human PBMC assessed as IL6 production at 10 ug/ml after 24 hrs by luminex multiplex assay (RVb = 0.01 ng/ml)
T1 sequence (whole entry): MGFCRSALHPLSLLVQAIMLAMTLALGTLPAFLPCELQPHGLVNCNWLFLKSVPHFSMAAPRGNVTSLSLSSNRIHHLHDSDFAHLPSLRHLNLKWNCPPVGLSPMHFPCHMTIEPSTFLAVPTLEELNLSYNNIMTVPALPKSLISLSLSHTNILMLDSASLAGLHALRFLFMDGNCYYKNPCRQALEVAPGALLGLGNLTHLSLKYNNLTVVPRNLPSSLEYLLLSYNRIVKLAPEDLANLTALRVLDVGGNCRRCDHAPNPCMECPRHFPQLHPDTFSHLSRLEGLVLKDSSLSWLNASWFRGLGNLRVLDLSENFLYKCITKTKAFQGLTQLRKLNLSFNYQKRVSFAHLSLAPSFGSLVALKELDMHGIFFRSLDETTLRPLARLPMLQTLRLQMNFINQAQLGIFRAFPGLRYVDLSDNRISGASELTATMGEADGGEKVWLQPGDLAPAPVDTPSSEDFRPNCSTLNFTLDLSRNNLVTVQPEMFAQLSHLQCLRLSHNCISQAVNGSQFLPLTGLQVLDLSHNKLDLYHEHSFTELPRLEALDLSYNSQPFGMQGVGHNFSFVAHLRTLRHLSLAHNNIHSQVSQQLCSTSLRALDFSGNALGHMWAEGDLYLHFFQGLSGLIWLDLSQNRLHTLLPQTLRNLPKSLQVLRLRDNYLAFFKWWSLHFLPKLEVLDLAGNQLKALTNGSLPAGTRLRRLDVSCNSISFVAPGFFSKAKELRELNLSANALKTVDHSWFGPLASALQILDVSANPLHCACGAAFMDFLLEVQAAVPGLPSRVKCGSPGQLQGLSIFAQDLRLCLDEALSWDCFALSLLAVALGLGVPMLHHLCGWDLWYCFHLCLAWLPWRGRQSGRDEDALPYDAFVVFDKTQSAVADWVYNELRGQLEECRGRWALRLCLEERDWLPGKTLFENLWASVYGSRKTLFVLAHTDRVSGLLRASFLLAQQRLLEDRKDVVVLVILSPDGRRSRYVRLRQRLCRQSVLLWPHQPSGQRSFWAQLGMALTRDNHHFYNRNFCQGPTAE

[2] = molecular target: T1, Toll-like receptor 9 (Homo sapiens); experiment: Induction of TLR9-mediated immune stimulation in human PBMC assessed as MIP1alpha production at 2 ug/ml after 24 hrs by luminex multiplex assay (RVb = 0.01 ng/ml)
[3] = molecular target: T1, Toll-like receptor 9 (Homo sapiens); experiment: Induction of TLR9-mediated immune stimulation in human PBMC assessed as IL12 production at 10 ug/ml after 24 hrs by luminex multiplex assay (RVb = 0.00 ng/ml)
[4] = molecular target: T1, Toll-like receptor 9 (Homo sapiens); experiment: Induction of TLR9-mediated immune stimulation in human PBMC assessed as MIP1beta production at 10 ug/ml after 24 hrs by luminex multiplex assay (RVb = 0.03 +/- 0.02 ng/ml)
[5] = molecular target: T1, Toll-like receptor 9 (Homo sapiens); experiment: Induction of TLR9-mediated human B cell proliferation assessed as [3H]thymidine uptake after 56 hrs by scintillation counting
In short: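 B cells were purified from human PBMCs (healthy volunteers), about 1 × 10⁵ cells, and stimulated with various agonist concentrations for 56 h. Cells were then pulsed with 0.75 μCi [³H]-thymidine and harvested 16 h later. Incorporation was counted by scintillation and reported as cpm.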

[6] = molecular target: T1, Toll-like receptor 9 (Homo sapiens); experiment: Induction of TLR9-mediated immune stimulation in human PBMC assessed as MIP1alpha production at 10 ug/ml after 24 hrs by luminex multiplex assay (RVb = 0.01 ng/ml)
[7] = molecular target: T1, Toll-like receptor 9 (Homo sapiens); experiment: Induction of TLR9-mediated immune stimulation in human PBMC assessed as MCP1 production at 10 ug/ml after 24 hrs by luminex multiplex assay (RVb = 0.08 +/- 0.02 ng/ml)
[8] = molecular target: T1, Toll-like receptor 9 (Homo sapiens); experiment: Induction of TLR9-mediated immune stimulation in human PBMC assessed as IP10 production at 2 ug/ml after 24 hrs by luminex multiplex assay (RVb = 0.00 ng/ml)
[9] = molecular target: T2, Toll-like receptor 9 (Mus musculus) (UniProt Q9EQU3); experiment: Induction of TLR9-mediated IL12 production in C57BL/6 mouse spleen cells after 24 hrs by ELISA; assay type: cell-based
T2 sequence (whole entry): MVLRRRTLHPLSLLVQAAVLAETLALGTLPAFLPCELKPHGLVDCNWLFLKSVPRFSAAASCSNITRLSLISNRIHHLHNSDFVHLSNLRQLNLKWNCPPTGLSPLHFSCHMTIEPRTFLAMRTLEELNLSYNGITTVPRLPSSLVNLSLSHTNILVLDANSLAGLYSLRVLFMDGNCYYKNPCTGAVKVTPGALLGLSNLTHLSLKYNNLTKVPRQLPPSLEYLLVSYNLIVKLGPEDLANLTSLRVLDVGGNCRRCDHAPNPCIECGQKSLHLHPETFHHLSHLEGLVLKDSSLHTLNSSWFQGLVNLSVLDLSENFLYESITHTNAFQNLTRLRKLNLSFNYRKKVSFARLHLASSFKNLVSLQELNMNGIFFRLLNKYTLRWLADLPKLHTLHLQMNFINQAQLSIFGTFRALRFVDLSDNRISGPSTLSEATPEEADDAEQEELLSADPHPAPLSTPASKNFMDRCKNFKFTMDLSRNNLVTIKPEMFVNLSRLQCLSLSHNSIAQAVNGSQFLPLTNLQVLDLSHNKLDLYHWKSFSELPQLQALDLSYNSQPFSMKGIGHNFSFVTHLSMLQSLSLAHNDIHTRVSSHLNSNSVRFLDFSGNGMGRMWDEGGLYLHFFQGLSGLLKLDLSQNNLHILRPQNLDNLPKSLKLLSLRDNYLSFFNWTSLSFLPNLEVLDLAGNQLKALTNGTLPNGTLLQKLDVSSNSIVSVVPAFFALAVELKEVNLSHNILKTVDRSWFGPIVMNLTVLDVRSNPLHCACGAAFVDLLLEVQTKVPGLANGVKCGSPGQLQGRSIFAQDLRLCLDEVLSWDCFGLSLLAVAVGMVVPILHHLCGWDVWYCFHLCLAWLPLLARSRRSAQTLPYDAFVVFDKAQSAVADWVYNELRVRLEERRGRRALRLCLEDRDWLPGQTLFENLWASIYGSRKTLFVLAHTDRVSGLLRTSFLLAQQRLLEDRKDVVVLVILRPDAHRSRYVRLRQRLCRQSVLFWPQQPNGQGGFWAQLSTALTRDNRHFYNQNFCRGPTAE
In short: (§1)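 C57BL/6 mouse spleen cells were cultured with agonists at 0.1, 0.3, 1, 3 and 10 μg/mL for 24 h. Secreted IL-12 and IL-6 in the supernatants were measured by ELISA. Values are averages of triplicate wells from one representative of at least two independent experiments.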

[10] = molecular target: T2, Toll-like receptor 9 (Mus musculus); experiment: Induction of TLR9-mediated IL6 production in C57BL/6 mouse spleen cells after 24 hrs by ELISA; assay type: cell-based; in short: as §1

SMILES	Activity [1] [ng/mL]	Activity [2] [ng/mL]	Activity [3] [ng/mL]	Activity [4] [ng/mL]	Activity [5]	Activity [6] [ng/mL]	Activity [7] [ng/mL]	Activity [8] [ng/mL]	Activity [9]	Activity [10]
Cc1cn([C@H]2C[C@H](OCCC(O)CCOP(=O)(S)O[C@H]3C[C@H](n4cc(C)c(=O)[nH]c4=O)O[C@@H]3COP(=O)(S)O[C@H]3[C@@H](O)[C@H](n4ccc(N)nc4=O)O[C@@H]3COP(=O)(S)O[C@H]3C[C@H](n4cc(C)c(=O)[nH]c4=O)O[C@@H]3COP(=O)(S)O[C@H]3C[C@H](n4cc(C)c(=O)[nH]c4=O)O[C@@H]3COP(=O)(S)O[C@H]3C[C@H](n4ccc5c(=O)[nH]c(N)nc54)O[C@@H]3COP(=O)(S)O[C@H]3[C@@H](O)[C@H](n4ccc(N)nc4=O)O[C@@H]3COP(=O)(S)O[C@H]3C[C@H](n4cc(C)c(=O)[nH]c4=O)O[C@@H]3COP(=O)(S)O[C@H]3[C@@H](O)[C@H](n4cnc5c(=O)[nH]c(N)nc54)O[C@@H]3COP(=O)(S)O[C@H]3C[C@H](n4cc(C)c(=O)[nH]c4=O)O[C@@H]3COP(=O)(S)O[C@H]3[C@@H](O)[C@H](n4ccc(N)nc4=O)O[C@@H]3COP(=O)(S)O[C@H]3C[C@H](n4cc(C)c(=O)[nH]c4=O)O[C@@H]3CO)[C@@H](COP(=O)(S)O[C@H]3[C@@H](O)[C@H](n4ccc(N)nc4=O)O[C@@H]3COP(=O)(S)O[C@H]3C[C@H](n4cc(C)c(=O)[nH]c4=O)O[C@@H]3COP(=O)(S)O[C@H]3C[C@H](n4cc(C)c(=O)[nH]c4=O)O[C@@H]3COP(=O)(S)O[C@H]3C[C@H](n4ccc5c(=O)[nH]c(N)nc54)O[C@@H]3COP(=O)(S)O[C@H]3[C@@H](O)[C@H](n4ccc(N)nc4=O)O[C@@H]3COP(=O)(S)O[C@H]3C[C@H](n4cc(C)c(=O)[nH]c4=O)O[C@@H]3COP(=O)(S)O[C@H]3[C@@H](O)[C@H](n4cnc5c(=O)[nH]c(N)nc54)O[C@@H]3COP(=O)(S)O[C@H]3C[C@H](n4cc(C)c(=O)[nH]c4=O)O[C@@H]3COP(=O)(S)O[C@H]3[C@@H](O)[C@H](n4ccc(N)nc4=O)O[C@@H]3COP(=O)(S)O[C@H]3C[C@H](n4cc(C)c(=O)[nH]c4=O)O[C@@H]3CO)O2)c(=O)[nH]c1=O (stereo not given in full)	0.47	0.05	0.17	0.61	Dose-dependent effect	0.17	0.64	0.02	Dose-dependent effect	Dose-dependent effect
Cc1cn([C@H]2C[C@H](O[C@H]3C[C@@H](O)C[C@@H](OP(=O)(S)O[C@H]4C[C@H](n5cc(C)c(=O)[nH]c5=O)O[C@@H]4COP(=O)(S)O[C@H]4[C@@H](O)[C@H](n5ccc(N)nc5=O)O[C@@H]4COP(=O)(S)O[C@H]4C[C@H](n5cc(C)c(=O)[nH]c5=O)O[C@@H]4COP(=O)(S)O[C@H]4C[C@H](n5cc(C)c(=O)[nH]c5=O)O[C@@H]4COP(=O)(S)O[C@H]4C[C@H](n5ccc6c(=O)[nH]c(N)nc65)O[C@@H]4COP(=O)(S)O[C@H]4[C@@H](O)[C@H](n5ccc(N)nc5=O)O[C@@H]4COP(=O)(S)O[C@H]4C[C@H](n5cc(C)c(=O)[nH]c5=O)O[C@@H]4COP(=O)(S)O[C@H]4[C@@H](O)[C@H](n5cnc6c(=O)[nH]c(N)nc65)O[C@@H]4COP(=O)(S)O[C@H]4C[C@H](n5cc(C)c(=O)[nH]c5=O)O[C@@H]4COP(=O)(S)O[C@H]4[C@@H](O)[C@H](n5ccc(N)nc5=O)O[C@@H]4COP(=O)(S)O[C@H]4C[C@H](n5cc(C)c(=O)[nH]c5=O)O[C@@H]4CO)C3)[C@@H](COP(=O)(S)O[C@H]3[C@@H](O)[C@H](n4ccc(N)nc4=O)O[C@@H]3COP(=O)(S)O[C@H]3C[C@H](n4cc(C)c(=O)[nH]c4=O)O[C@@H]3COP(=O)(S)O[C@H]3C[C@H](n4cc(C)c(=O)[nH]c4=O)O[C@@H]3COP(=O)(S)O[C@H]3C[C@H](n4ccc5c(=O)[nH]c(N)nc54)O[C@@H]3COP(=O)(S)O[C@H]3[C@@H](O)[C@H](n4ccc(N)nc4=O)O[C@@H]3COP(=O)(S)O[C@H]3C[C@H](n4cc(C)c(=O)[nH]c4=O)O[C@@H]3COP(=O)(S)O[C@H]3[C@@H](O)[C@H](n4cnc5c(=O)[nH]c(N)nc54)O[C@@H]3COP(=O)(S)O[C@H]3C[C@H](n4cc(C)c(=O)[nH]c4=O)O[C@@H]3COP(=O)(S)O[C@H]3[C@@H](O)[C@H](n4ccc(N)nc4=O)O[C@@H]3COP(=O)(S)O[C@H]3C[C@H](n4cc(C)c(=O)[nH]c4=O)O[C@@H]3CO)O2)c(=O)[nH]c1=O (stereo not given in full)	0.67	0.05	0.2	2.15	Dose-dependent effect	0.67	8.45	0.03	Dose-dependent effect	Dose-dependent effect
